Measurements: ChEMBL document CHEMBL2069204, “N-1-Alkyl-2-oxo-2-aryl amides as novel antagonists of the TRPA1 receptor” (Bioorg Med Chem Lett, 2012)
≈ marks a conversion by molar mass, not a printed value. Calls of active or inactive are those of the source. No cut-off for these calls is given here.

Experiments:
[1] = target: T1, Transient receptor potential cation channel subfamily A member 1 (Homo sapiens, UniProt O75762); assay: Antagonist activity at human TRPA1 expressed in HEK293 cells assessed as inhibition of Ca2+-induced intracellular calcium flux by FLIPR assay; assay type: functional, cell-based
Summary of the method: (§1)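 Fluorescence-based TRPA1 antagonist assay with the agonist as the stimulus: Ca2+ for line 1 and Zn2+ for line 2. Results are reported as pIC50. Compounds with pIC50 > 5 were checked by automated electrophysiology on IonWorks to exclude autofluorescence artefacts. The IC50s from the two agonist formats were pooled and treated as one data set.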

[2] = target: T1, Transient receptor potential cation channel subfamily A member 1; assay: Antagonist activity at human TRPA1 expressed in HEK293 cells assessed as inhibition of Zn2+-induced intracellular calcium flux by FLIPR assay; assay type: functional, cell-based; summary of the method: as §1
[3] = Solubility of the compound in phosphate buffer at pH 7.4 by dried DMSO method; assay type: physicochemical
Summary of the method: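 Measured by the 'dried DMSO' method in phosphate buffer at pH 7.4. Results are binned as low (<1–5 μM), medium (5–25 μM) or good (>25 μM).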

[4] = Metabolic stability in human microsomes assessed as glutathione adduct formation

T1 sequence (O75762 whole entry): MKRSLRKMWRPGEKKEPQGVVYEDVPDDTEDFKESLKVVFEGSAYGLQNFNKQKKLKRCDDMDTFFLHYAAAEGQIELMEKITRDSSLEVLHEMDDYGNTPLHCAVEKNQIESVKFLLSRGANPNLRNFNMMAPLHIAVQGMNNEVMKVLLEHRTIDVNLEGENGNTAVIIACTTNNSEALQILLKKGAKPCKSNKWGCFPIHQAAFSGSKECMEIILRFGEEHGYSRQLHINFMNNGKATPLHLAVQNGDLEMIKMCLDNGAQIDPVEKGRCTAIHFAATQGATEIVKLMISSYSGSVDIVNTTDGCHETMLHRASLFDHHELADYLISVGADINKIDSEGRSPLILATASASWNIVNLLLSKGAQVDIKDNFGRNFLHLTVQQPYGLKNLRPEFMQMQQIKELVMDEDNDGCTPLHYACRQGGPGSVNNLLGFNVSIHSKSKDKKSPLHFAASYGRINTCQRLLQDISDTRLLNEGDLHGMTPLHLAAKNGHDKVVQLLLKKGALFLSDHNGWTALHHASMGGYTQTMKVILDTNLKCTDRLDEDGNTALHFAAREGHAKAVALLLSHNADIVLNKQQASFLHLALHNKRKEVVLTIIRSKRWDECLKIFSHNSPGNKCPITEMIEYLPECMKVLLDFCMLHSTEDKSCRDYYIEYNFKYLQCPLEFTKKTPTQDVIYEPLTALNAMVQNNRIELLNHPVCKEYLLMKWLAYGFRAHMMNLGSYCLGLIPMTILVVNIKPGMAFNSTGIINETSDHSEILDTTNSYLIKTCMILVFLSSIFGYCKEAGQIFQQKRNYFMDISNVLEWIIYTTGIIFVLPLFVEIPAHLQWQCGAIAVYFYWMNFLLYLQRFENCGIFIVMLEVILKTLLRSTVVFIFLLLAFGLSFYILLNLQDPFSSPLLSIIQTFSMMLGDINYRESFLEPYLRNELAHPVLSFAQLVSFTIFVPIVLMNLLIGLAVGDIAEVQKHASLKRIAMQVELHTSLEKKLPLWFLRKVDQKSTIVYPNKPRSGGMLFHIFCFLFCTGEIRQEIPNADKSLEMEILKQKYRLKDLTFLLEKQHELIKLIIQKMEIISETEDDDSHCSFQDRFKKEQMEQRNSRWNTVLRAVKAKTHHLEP

Row | SMILES | IC50 [1] | IC50 [2] | also measured
1 | CC(C)C(NC(=O)Nc1ccc(F)cc1)C(=O)c1ccc(C#N)cc1 (stereo unspecified) | – | – | pIC50 [1]: inactive; pIC50 [2]: inactive
2 | CC(C)C(NC(=O)c1ccc(Cl)cc1Cl)C(=O)c1ccc(C#N)cc1 (stereo unspecified) | 5.01 µM | 2.51 µM | –
3 | CC(C)(C)C(NC(=O)c1ccccc1)C(=O)c1ccc(Cl)cc1 (stereo unspecified) | 1 µM | 0.398 µM | –
4 | Cc1noc(-c2ccccc2)c1C(=O)NC(C(=O)c1ccc(C#N)cc1)C(C)C (stereo unspecified) | 7.94 µM | 3.98 µM | –
5 | Cc1noc(C(C)C)c1C(=O)NC(C(=O)c1ccc(C#N)cc1)C(C)C (stereo unspecified) | 1.58 µM | 2 µM | –
6 | CC(C)C(C)(NC(=O)c1ccccc1)C(=O)c1ccc(Cl)cc1 (stereo unspecified) | 3.16 µM | – | pIC50 [2]: inactive
7 | CC(C)C(NC(=O)OC(C)(C)C)C(=O)c1ccc(C#N)cc1 (stereo unspecified) | 6.31 µM | 2.51 µM | –
8 | Cc1noc(C(C)C)c1C(=O)NC1C(=O)c2ccc(Cl)cc2CC1(C)C (stereo unspecified) | – | – | pIC50 [2]: inactive
9 | CC(C)C(NC(=O)c1cnn(C(C)(C)C)c1C(F)(F)F)C(=O)c1ccc2nonc2c1 (stereo unspecified) | – | 0.398 µM | –
10 | CC(C)C(NC(=O)OC(C)(C)C)C(=O)c1ccc(Cl)cc1 (stereo unspecified) | 1 µM | 0.794 µM | –
11 | CC(C)C(NC(=O)N(C)C(C)(C)C)C(=O)c1ccc(C#N)cc1 (stereo unspecified) | 3.98 µM | – | –
12 | CC(C)C(NC(=O)c1ccccc1)C(=O)c1ccccc1 (racemic) | – | – | pIC50 [1]: inactive; pIC50 [2]: < 4.5
13 | Cc1noc(C(C)C)c1C(=O)NC(C(=O)c1ccc(C#N)c(F)c1)C(C)(C)C (stereo unspecified) | – | 0.2 µM | solubility kinetic [3]: 80 µM (≈ 30.8 µg/mL)
14 | C=CCN(CC=C)c1ccc(C(=O)C(NC(=O)c2ccccc2)C(C)C)cc1 (racemic) | – | – | pIC50 [1]: inactive; pIC50 [2]: < 4.5
15 | CC(C)C(NC(=O)NC(C)(C)C)C(=O)c1ccc(Cl)cc1 (stereo unspecified) | 2 µM | 2.51 µM | –
16 | CC(C)C(NC(=O)c1ccccc1)C(=O)c1ccc(Cl)cc1 (racemic) | 2.51 µM | 1.26 µM | –
17 | CC(C)C(NC(=O)c1cc(C(F)(F)F)ccc1Cl)C(=O)c1ccc(C#N)cc1 (stereo unspecified) | 0.398 µM | 0.316 µM | –
18 | CC(C)C(NC(=O)c1cc(Cl)ccc1F)C(=O)c1ccc(C#N)cc1 (stereo unspecified) | – | 2 µM | pIC50 [1]: inactive
19 | CC(C)C(NC(=O)c1ccccc1C(F)(F)F)C(=O)c1ccc(C#N)cc1 (stereo unspecified) | 3.16 µM | 5.01 µM | –
20 | CC(C)C(NC(=O)N1CCc2ccccc2C1)C(=O)c1ccc(C#N)cc1 (stereo unspecified) | 5.01 µM | 5.01 µM | Stability [4]: Unstable
21 | CC(C)C(NC(=O)c1ccccc1)C(=O)c1ccc(Cl)cc1 (single isomer, unassigned; isomer 2) | – | – | pIC50 [1]: inactive; pIC50 [2]: inactive
22 | CCCC(NC(=O)c1ccccc1)C(=O)c1ccc(Cl)cc1 (stereo unspecified) | – | – | pIC50 [1]: inactive; pIC50 [2]: inactive
23 | CC(C)C(NC(=O)c1cc(Cl)ccc1C(F)(F)F)C(=O)c1ccc([N+](=O)[O-])cc1 (stereo unspecified) | – | 0.01 µM | solubility kinetic [3]: < 1 µM

Row | SMILES | IC50 [1] | IC50 [2] | also measured
24 | CC(C)C(NC(=O)c1ccccc1)C(=O)c1ccc(Cl)c(Cl)c1 (racemic) | 3.98 µM | – | –
25 | CC(C)C(NC(=O)c1ccccc1)C(=O)c1ccc(Cl)cc1 (single isomer, unassigned; isomer 1) | 1 µM | 0.398 µM | –
26 | CC(C)C(NC(=O)c1ccccc1)C(=O)c1ccc(C#N)cc1 (racemic) | 3.98 µM | – | solubility kinetic [3]: 150 µM (≈ 46 µg/mL)
27 | CC(C)C(NC(=O)c1cnoc1C(C)(C)C)C(=O)c1ccc(C#N)cc1 (stereo unspecified) | 1 µM | 0.501 µM | –
28 | CC(C)C(NC(=O)OC(C)(C)C)C(=O)c1ccc(C#N)c(F)c1 (stereo unspecified) | 1.26 µM | 2 µM | –
29 | CC(C)C(NC(=O)c1ccccc1)C(=O)c1ccc(Br)cc1 (racemic) | 7.94 µM | 1.26 µM | –
30 | CC(C)C(NC(=O)c1cc2ccccc2n1C)C(=O)c1ccc(C#N)cc1 (stereo unspecified) | 3.98 µM | 1.58 µM | –
31 | CC(C)C(NC(=O)c1ccccc1)C(=O)c1ccc([N+](=O)[O-])cc1 (racemic) | 0.316 µM | 0.251 µM | –
32 | CC(C)C(NC(=O)c1ccccc1)C(=O)c1ccc(F)cc1 (racemic) | 5.01 µM | 7.94 µM | –
33 | CCCCCCCCCC(=O)NC(C(=O)c1ccc(C#N)cc1)C(C)C (stereo unspecified) | 2 µM | 1 µM | –
34 | CC(C)C(NC(=O)OC(C)(C)C)C(=O)c1ccc(Cl)cn1 (stereo unspecified) | 5.01 µM | 15.8 µM | –
35 | CC(C)C(NC(=O)c1ccccc1)C(=O)c1cccc(Cl)c1 (racemic) | – | – | pIC50 [1]: inactive; pIC50 [2]: < 4.5
36 | CC(C)C(NC(=O)NCc1ccccc1)C(=O)c1ccc(C#N)cc1 (stereo unspecified) | – | – | pIC50 [1]: inactive; pIC50 [2]: inactive
37 | O=C(NC1(C(=O)c2ccc(Cl)cc2)CCC1)c1ccccc1 | – | – | pIC50 [1]: inactive; pIC50 [2]: inactive
38 | O=C(NC(C(=O)c1ccc(Cl)cc1)C1CC1)c1ccccc1 (stereo unspecified) | 2 µM | 2 µM | –
39 | COc1ccc(C(=O)NC(C(=O)c2ccc(C#N)cc2)C(C)C)cc1 (stereo unspecified) | 12.6 µM | 6.31 µM | –
40 | CC(C)C(NC(=O)N(C)C(C)(C)C)C(=O)c1ccc(Cl)cc1 (stereo unspecified) | 0.251 µM | 0.631 µM | –
41 | CC(C)C(NC(=O)c1ccccc1)C(=O)c1ccc(S(C)(=O)=O)cc1 (racemic) | – | – | pIC50 [1]: inactive; pIC50 [2]: inactive
42 | O=C(CNC(=O)c1ccccc1)c1ccc(Cl)cc1 | – | – | pIC50 [1]: inactive; pIC50 [2]: inactive
43 | CC(C)C(NC(=O)c1ccc(Cl)cc1)C(=O)c1ccc(C#N)cc1 (stereo unspecified) | 0.398 µM | – | –
44 | CC(C)C(NC(=O)c1ccc(Cl)cc1F)C(=O)c1ccc(C#N)cc1 (stereo unspecified) | 3.16 µM | 3.98 µM | –
45 | CC(C)C(NC(=O)c1ccccc1)C(=O)c1ccc(N)cc1 (racemic) | – | – | pIC50 [1]: inactive; pIC50 [2]: inactive
